In brackets after ≈: the same amount, converted by molar mass. Blank lines part the entries; values can stand above or below the molecule they belong to. Activity calls are given as the source filed them. The calls are words filed in the database; no cut-off is given here.
How the values were obtained:
[1] = Cmax in simulated human serum in in vitro hollow-fiber PK model at 600 mg administered every 24 hrs by HPLC; assay type: ADME, organism-based; design: dose 600 mg; settings: in vitro hollow-fiber PK model simulating human serum
[2] = Tmax in simulated human serum in in vitro hollow-fiber PK model at 600 mg administered every 24 hrs; assay type: ADME, cell-free; settings: in vitro hollow-fiber PK model simulating human serum
[3] = T>MIC in Staphylococcus aureus infected neutropenic mouse thigh infection model; assay type: functional, Thigh muscle
[4] = test system: Staphylococcus aureus; test: Bactericidal activity against Staphylococcus aureus assessed as log reduction in bacterial count; assay type: functional
[5] = test system: Staphylococcus aureus; test: Antibacterial activity against Staphylococcus aureus in murine thigh infection model; assay type: functional; settings: Thigh muscle
[6] = test system: Staphylococcus aureus; test: Bactericidal activity against Staphylococcus aureus infected in in vitro hollow-fiber PK model at 100 mg administered every 12 hrs; assay type: functional, organism-based
[7] = test system: Staphylococcus aureus; test: Bactericidal activity against Staphylococcus aureus infected in in vitro hollow-fiber PK model at 200 mg administered every 24 hrs; assay type: functional, organism-based
[8] = test system: Staphylococcus aureus; test: Bactericidal activity against Staphylococcus aureus infected in in vitro hollow-fiber PK model at 400 mg administered every 24 hrs; assay type: functional, organism-based
[9] = test system: Staphylococcus aureus; test: Bactericidal activity against Staphylococcus aureus assessed as viable bacterial count at 4 times MIC; assay type: functional
[10] = test system: Staphylococcus aureus; test: Bactericidal activity against Staphylococcus aureus assessed as viable bacterial count at 2 times MIC; assay type: functional
[11] = test system: Staphylococcus aureus; test: Bactericidal activity against Staphylococcus aureus infected in in vitro hollow-fiber PK model at 200 mg administered every 12 hrs; assay type: functional, organism-based
[12] = test system: Staphylococcus aureus; test: Bactericidal activity against methicillin-resistant Staphylococcus aureus infected in rabbit at 6 mg/kg of body weight administered every 8 hrs measured after 72 hrs; assay type: functional
[13] = Half life in human serum; assay type: ADME, cell-free
[14] = test system: Staphylococcus aureus; test: Antibacterial activity against Staphylococcus aureus SMH 26910 after 24 hrs by Etest; assay type: functional; settings: SMH 26910, 24 h
[15] = test system: Staphylococcus aureus; test: Ratio of AUC to MIC in methicillin-resistant Staphylococcus aureus infected in in vitro hollow-fiber PK model at 100 mg after 24 hrs; assay type: functional
[16] = Cmax in simulated human serum in in vitro hollow-fiber PK model at 100 mg administered every 12 hrs; assay type: ADME, organism-based; design: dose 100 mg; settings: in vitro hollow-fiber PK model simulating human serum
Outline: (§1)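 Samples were taken at 0, 1, 2, 3, 4, 5, 6, 12 and 24 h. Concentrations were measured by bioassay on Penassay seed agar with Bacillus subtilis as indicator. Triplicate runs.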

[17] = test system: Staphylococcus aureus; test: Antibacterial activity against Staphylococcus aureus SMH 31236 after 24 hrs by Etest; assay type: functional; settings: SMH 31236, 24 h
[18] = test system: Staphylococcus aureus; test: Antibacterial activity against methicillin-resistant Staphylococcus aureus SMH 32985 after 24 hrs by Etest; assay type: functional; settings: SMH 32985, 24 h
[19] = test system: Staphylococcus aureus; test: Antibacterial activity against methicillin-resistant Staphylococcus aureus SMH 32985 infected in in vitro hollow-fiber model assessed as log reduction in viable bacterial count at 100 mg after 12 hrs; assay type: functional
[20] = test system: Staphylococcus aureus; test: Antibacterial activity against Staphylococcus aureus SMH 26910 infected in in vitro hollow-fiber model assessed as log reduction in viable bacterial count at 100 mg administered every 12 hrs measured after 24 hrs; assay type: functional
Outline: (§2)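 Hollow-fiber model at 37°C in 25% Mueller-Hinton broth with a peripheral-compartment inoculum of 10^6 CFU/ml. […] Samples were taken at 0–24 h and counted on nutrient agar (detection limit 2.0 x 10^2 CFU/ml). Run in triplicate.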

[21] = test system: Staphylococcus aureus; test: Bactericidal activity against Staphylococcus aureus assessed as reduction log reduction in viable bacterial count at 0.5 to 1 times MIC; assay type: functional
[22] = test system: Staphylococcus aureus; test: Antibacterial activity against Staphylococcus aureus SMH 31236 infected in in vitro hollow-fiber model assessed as log reduction in viable bacterial count at 100 mg administered every 12 hrs measured after 24 hrs; assay type: functional; outline: as §2
[23] = test system: Staphylococcus aureus; test: Antibacterial activity against Staphylococcus aureus SMH 31236 infected in in vitro hollow-fiber model assessed as log reduction in viable bacterial count at 100 mg after 12 hrs; assay type: functional; outline: as §2
[24] = test system: Staphylococcus aureus; test: Ratio of AUC to MIC in methicillin-resistant Staphylococcus aureus infected in in vitro hollow-fiber PK model at 100 mg after 12 hrs; assay type: functional
[25] = test system: Staphylococcus aureus; test: AUBKC (24 hrs) in methicillin-resistant Staphylococcus aureus SMH 31236 infected in in vitro hollow-fiber PK model at 100 mg administered every 12 hrs; assay type: functional
Outline: (§3)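 Peripheral compartment inoculated to 10^6 CFU/ml. Samples at 0–24 h were spiral-plated on nutrient agar (detection limit 2.0 x 10^2 CFU/ml). Area under the bacterial kill curve was taken over 0–24 h. Triplicate runs.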

[26] = test system: Staphylococcus aureus; test: Antibacterial activity against Staphylococcus aureus SMH 26910 infected in in vitro hollow-fiber model assessed as log reduction in viable bacterial count at 100 mg after 12 hrs; assay type: functional; outline: as §2
[27] = test system: Staphylococcus aureus; test: Antibacterial activity against methicillin-resistant Staphylococcus aureus SMH 32024 infected in in vitro hollow-fiber model assessed as log reduction in viable bacterial count at 100 mg after 12 hrs; assay type: functional
[28] = test system: Staphylococcus aureus; test: Antibacterial activity against methicillin-resistant Staphylococcus aureus SMH 32024 infected in in vitro hollow-fiber model assessed as log reduction in viable bacterial count at 100 mg administered every 12 hrs measured after 24 hrs; assay type: functional
Outline: (§4)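 Hollow-fiber model at 37°C, 25% Mueller-Hinton broth, 10^6 CFU/ml inoculum in the peripheral compartment. […] Viable counts on nutrient agar (detection limit 2.0 x 10^2 CFU/ml). Read-out is log change in count at 24 h versus start. Triplicate.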

[29] = test system: Staphylococcus aureus; test: Ratio of AUC to MIC in methicillin-resistant Staphylococcus aureus infected in in vitro hollow-fiber PK model at 100 mg administered every 12 hrs; assay type: functional
[30] = test system: Staphylococcus aureus; test: Antibacterial activity against methicillin-resistant Staphylococcus aureus SMH 32024 after 24 hrs by Etest; assay type: functional; settings: SMH 32024, 24 h
[31] = T>MIC in Staphylococcus aureus infected rabbit; assay type: functional
[32] = Tmax in simulated human serum in in vitro hollow-fiber PK model at 100 mg administered every 12 hrs; assay type: ADME, cell-free; settings: in vitro hollow-fiber PK model simulating human serum; outline: as §1
[33] = Half life in simulated human serum in in vitro hollow-fiber PK model at 100 mg administered every 12 hrs; assay type: ADME, cell-free; settings: in vitro hollow-fiber PK model simulating human serum; outline: as §1
[34] = test system: Staphylococcus aureus; test: AUBKC (24 hrs) in methicillin-resistant Staphylococcus aureus SMH 32985 infected in in vitro hollow-fiber PK model at 100 mg administered every 12 hrs; assay type: functional; outline: as §3
[35] = test system: Staphylococcus aureus; test: AUBKC (24 hrs) in […] Staphylococcus aureus SMH 26910 infected in in vitro hollow-fiber PK model at 100 mg administered every 12 hrs; assay type: functional; outline: as §3
[36] = test system: Staphylococcus aureus; test: AUBKC (24 hrs) in methicillin-resistant Staphylococcus aureus SMH 32024 infected in in vitro hollow-fiber PK model at 100 mg administered every 12 hrs; assay type: functional; outline: as §3
[37] = test system: Staphylococcus aureus; test: Antibacterial activity against methicillin-resistant Staphylococcus aureus SMH 32985 infected in in vitro hollow-fiber model assessed as log reduction in viable bacterial count at 100 mg administered every 12 hrs measured after 24 hrs; assay type: functional; outline: as §4
[38] = test system: Staphylococcus aureus; test: Ratio of AUC to MIC in methicillin-resistant Staphylococcus aureus infected in in vitro hollow-fiber PK model at 100 mg after 8 hrs; assay type: functional
[39] = Tmax in simulated human serum in in vitro hollow-fiber PK model at 1 g administered every 12 hrs; assay type: ADME, cell-free; settings: in vitro hollow-fiber PK model simulating human serum
Outline: (§5)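 Free vancomycin 1 g q12h simulated in a hollow-fiber model at 37°C with 25% Mueller-Hinton broth. […] Dosed into the dosing chamber at 0 and 12 h. Samples were taken at 0, 1, 2, 3, 4, 5, 6, 12 and 24 h, and concentrations measured by fluorescence polarization immunoassay. Triplicate experiments.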

[40] = test system: Staphylococcus aureus; test: Bactericidal activity against methicillin-resistant Staphylococcus aureus infected in rabbit at 50 mg/kg of body weight administered every 8 hrs measured after 72 hrs; assay type: functional
[41] = Half life in simulated human serum in in vitro hollow-fiber PK model at 1 g administered every 12 hrs; assay type: ADME, cell-free; settings: in vitro hollow-fiber PK model simulating human serum; outline: as §5
[42] = Cmax in simulated human serum in in vitro hollow-fiber PK model at 1 g administered every 12 hrs by fluorescence polarization immunoassay method; assay type: ADME, organism-based; design: dose 1 g; settings: in vitro hollow-fiber PK model simulating human serum; outline: as §5

- Cmax [1]: 2000 ng/mL
- Tmax [2]: 1.2 h
SMILES: CO[C@H]1/C=C/O[C@@]2(C)Oc3c(C)c(O)c4c(O)c(c(/C=N/N5CCN(C)CC5)c(O)c4c3C2=O)NC(=O)/C(C)=C\C=C\[C@H](C)[C@H](O)[C@@H](C)[C@@H](O)[C@@H](C)[C@H](OC(C)=O)[C@@H]1C [RIFAMPIN]

SMILES: CN(C)c1cc(NC(=O)CNC(C)(C)C)c(O)c2c1C[C@H]1C[C@H]3[C@H](N(C)C)C(O)=C(C(N)=O)C(=O)[C@@]3(O)C(O)=C1C2=O [TIGECYCLINE]
- fT>MIC [3]: >50%
- Activity [4]: Active
- Log reduction in bacterial count [4]: 2
- MIC [5]: 0.125 µg/mL (≈ 0.213 µM)

SMILES: C[C@H]1c2cccc(O)c2C(=O)C2=C(O)[C@]3(O)C(=O)C(C(N)=O)=C(O)[C@@H](N(C)C)[C@@H]3[C@@H](O)[C@@H]21.O [DOXYCYCLINE]
- Activity [6]: Active
- Activity [7]: Active
- Activity [8]: Active
- fold change (FC) [9]: 0.5
- fold change (FC) [10]: 0.5
- Activity [4]: Active
- Activity [11]: Active

SMILES: CN(C)c1ccc(O)c2c1C[C@H]1C[C@H]3[C@H](N(C)C)C(O)=C(C(N)=O)C(=O)[C@@]3(O)C(O)=C1C2=O [MINOCYCLINE]
- log10 CFU/g [12]: 5.3 log10 CFU/g
- half-life [13]: 12 h
- MIC [14]: 0.06 µg/mL (≈ 0.131 µM)
- RatioAUC/MIC [15]: 1.6
- Cmax [16]: 600 ng/mL
- MIC [17]: 0.75 µg/mL (≈ 1.64 µM)
- MIC [18]: 0.04 µg/mL (≈ 0.0874 µM)
- FC [19]: 0.5
- FC [20]: 1.4
- FC [21]: 1.5
- FC [22]: 0.1
- FC [23]: 1.6
- RatioAUC/MIC [24]: 2.1
- fold change (FC) [25]: 98.4
- FC [26]: 1.9
- FC [27]: 0.8
- FC [28]: 0.2
- RatioAUC/MIC [29]: 200
- MIC [30]: 0.19 µg/mL (≈ 0.415 µM)
- fT>MIC [31]: 100%
- Tmax [32]: 2.3 h
- half-life [33]: 12 h
- Log reduction in bacterial count [4]: 1.5
- fold change (FC) [34]: 79.7
- fold change (FC) [35]: 77.6
- fold change (FC) [36]: 77.2
- FC [37]: 0.8
- RatioAUC/MIC [38]: 1.7

SMILES: CN[C@H](CC(C)C)C(=O)N[C@H]1C(=O)N[C@@H](CC(N)=O)C(=O)N[C@H]2C(=O)N[C@H]3C(=O)N[C@H](C(=O)N[C@H](C(=O)O)c4cc(O)cc(O)c4-c4cc3ccc4O)[C@H](O)c3ccc(c(Cl)c3)Oc3cc2cc(c3O[C@@H]2O[C@H](CO)[C@@H](O)[C@H](O)[C@H]2O[C@H]2C[C@](C)(N)[C@H](O)[C@H](C)O2)Oc2ccc(cc2Cl)[C@H]1O [VANCOMYCIN]
- Tmax [39]: 1 h
- MIC [14]: 1.5 µg/mL (≈ 1.04 µM)
- MIC [18]: 1.5 µg/mL (≈ 1.04 µM)
- MIC [30]: 1.5 µg/mL (≈ 1.04 µM)
- log10 CFU/g [40]: 4.8 log10 CFU/g
- half-life [41]: 6 h
- Cmax [42]: 15000 ng/mL

— ChEMBL document CHEMBL1649110, “Pharmacodynamics of minocycline against Staphylococcus aureus in an in vitro pharmacokinetic model” (Antimicrob Agents Chemother, 2008)
